Source: ChEMBL document CHEMBL1121690, “Inhibition of cholesterol side-chain cleavage. 3. 22-azacholesterol analogues bearing aryl-substituted side chains” (J Med Chem, 1981)

How the values were obtained:
Conditions in all cases: cattle
[1] = target: T1, cholesterol side-chain cleavage cytochrome P450 (mitochondrial) (Bos taurus, UniProt P00189); assay: Percent inhibition of cholesterol side-chain cleavage cytochrome P450 at 0.1 uM in bovine adrenocortical mitochondrial acetone powder preparations
T1 sequence (P00189 whole entry): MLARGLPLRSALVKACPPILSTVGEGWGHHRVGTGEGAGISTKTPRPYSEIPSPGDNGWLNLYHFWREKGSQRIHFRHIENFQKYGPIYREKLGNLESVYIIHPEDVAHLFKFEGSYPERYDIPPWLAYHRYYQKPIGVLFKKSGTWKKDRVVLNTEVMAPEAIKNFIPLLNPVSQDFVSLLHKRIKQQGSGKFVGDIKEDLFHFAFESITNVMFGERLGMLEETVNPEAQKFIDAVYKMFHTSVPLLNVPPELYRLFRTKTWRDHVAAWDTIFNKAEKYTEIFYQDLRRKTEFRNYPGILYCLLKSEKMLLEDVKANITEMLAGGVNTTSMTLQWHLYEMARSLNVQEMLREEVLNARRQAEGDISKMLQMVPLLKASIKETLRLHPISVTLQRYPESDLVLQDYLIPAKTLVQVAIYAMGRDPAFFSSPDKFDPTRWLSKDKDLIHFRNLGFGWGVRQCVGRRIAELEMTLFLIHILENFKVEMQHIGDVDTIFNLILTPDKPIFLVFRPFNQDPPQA
Method in brief: (§1)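 Inhibitors were dissolved in DMF and added to the incubation mixture before the substrate, at final concentrations of 100 µM or less. Activity was taken from the change in isotope ratios between zero time and 2 h, read by liquid scintillation counting after the isocaproic acid was driven off by heating under vacuum.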

[2] = target: T1, cholesterol side-chain cleavage cytochrome P450 (mitochondrial); assay: Percent inhibition of cholesterol side-chain cleavage cytochrome P450 at 10 uM in bovine adrenocortical mitochondrial acetone powder preparations; method in brief: as §1
[3] = target: T1, cholesterol side-chain cleavage cytochrome P450 (mitochondrial); assay: Percent inhibition of cholesterol side-chain cleavage cytochrome P450 at 100 uM in bovine adrenocortical mitochondrial acetone powder preparations; method in brief: as §1
[4] = target: T1, cholesterol side-chain cleavage cytochrome P450 (mitochondrial); assay: Percent inhibition of cholesterol side-chain cleavage cytochrome P450 at 1 uM in bovine adrenocortical mitochondrial acetone powder preparations; method in brief: as §1

Structure (SMILES)	inhibition at 0.1 µM [1] [%]	inhibition at 10 µM [2] [%]	inhibition at 100 µM [3] [%]	inhibition at 1 µM [4] [%]
CC(NC(=O)CCc1ccccc1)C1CCC2C3CC=C4CC(O)CCC4(C)C3CCC12C (centres undefined)	19			
CC(C(=O)NCc1ccccc1)C1CCC2C3CC=C4CC(O)CCC4(C)C3CCC12C (centres undefined)		31	45	
CC(NC(=O)c1ccccc1)C1CCC2C3CC=C4CC(O)CCC4(C)C3CCC12C (centres undefined)	9	84	84	53
CC(NC(=O)Cc1ccc([N+](=O)[O-])cc1)C1CCC2C3CC=C4CC(O)CCC4(C)C3CCC12C (centres undefined)		49	39	22
CC(NC(=O)Cc1cccc(I)c1)C1CCC2C3CC=C4CC(O)CCC4(C)C3CCC12C (centres undefined)		73		18
CC(NC(=O)Cc1ccccc1)C1CCC2C3CC=C4CC(O)CCC4(C)C3CCC12C (centres undefined)	28	44		

The next lines start with the values.

inhibition at 0.1 µM [1] [%]	inhibition at 10 µM [2] [%]	inhibition at 100 µM [3] [%]	inhibition at 1 µM [4] [%]	Structure (SMILES)
-6	40			COc1ccc(CCNC(C)C2CCC3C4CC=C5CC(O)CCC5(C)C4CCC23C)cc1 (centres undefined)
38				COc1ccc(CC(=O)NC(C)C2CCC3C4CC=C5CC(O)CCC5(C)C4CCC23C)cc1 (centres undefined)
			22	CC(NCCc1ccc(Cl)cc1)C1CCC2C3CC=C4CC(O)CCC4(C)C3CCC12C (centres undefined)
25				CC(NC(=O)Cc1ccc(Cl)cc1)C1CCC2C3CC=C4CC(O)CCC4(C)C3CCC12C (centres undefined)
